These results are taken from ChEMBL document CHEMBL1129794, “Synthesis and evaluation of 2-[(5-methylbenz-1-ox-4-azin-6-yl)imino]imidazoline, a potent, peripherally acting alpha 2 adrenoceptor agonist” (J Med Chem, 1996).

Data set [1] deals with T1, Adrenergic receptor alpha-1 (Homo sapiens, UniProt P35348+P25100+P35368).
T1 sequence (P35348 whole entry): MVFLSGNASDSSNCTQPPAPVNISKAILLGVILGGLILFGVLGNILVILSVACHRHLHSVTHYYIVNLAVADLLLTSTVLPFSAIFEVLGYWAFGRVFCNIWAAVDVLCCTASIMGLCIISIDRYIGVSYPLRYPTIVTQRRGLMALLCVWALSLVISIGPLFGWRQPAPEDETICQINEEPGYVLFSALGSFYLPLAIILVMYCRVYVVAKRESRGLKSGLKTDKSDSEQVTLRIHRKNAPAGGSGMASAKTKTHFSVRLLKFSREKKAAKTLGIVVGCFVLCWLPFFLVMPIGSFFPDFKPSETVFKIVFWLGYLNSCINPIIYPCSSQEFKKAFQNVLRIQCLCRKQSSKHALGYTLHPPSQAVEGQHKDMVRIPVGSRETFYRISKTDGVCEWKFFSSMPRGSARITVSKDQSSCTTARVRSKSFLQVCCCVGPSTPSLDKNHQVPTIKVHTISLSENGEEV
T1 sequence (P25100 whole entry): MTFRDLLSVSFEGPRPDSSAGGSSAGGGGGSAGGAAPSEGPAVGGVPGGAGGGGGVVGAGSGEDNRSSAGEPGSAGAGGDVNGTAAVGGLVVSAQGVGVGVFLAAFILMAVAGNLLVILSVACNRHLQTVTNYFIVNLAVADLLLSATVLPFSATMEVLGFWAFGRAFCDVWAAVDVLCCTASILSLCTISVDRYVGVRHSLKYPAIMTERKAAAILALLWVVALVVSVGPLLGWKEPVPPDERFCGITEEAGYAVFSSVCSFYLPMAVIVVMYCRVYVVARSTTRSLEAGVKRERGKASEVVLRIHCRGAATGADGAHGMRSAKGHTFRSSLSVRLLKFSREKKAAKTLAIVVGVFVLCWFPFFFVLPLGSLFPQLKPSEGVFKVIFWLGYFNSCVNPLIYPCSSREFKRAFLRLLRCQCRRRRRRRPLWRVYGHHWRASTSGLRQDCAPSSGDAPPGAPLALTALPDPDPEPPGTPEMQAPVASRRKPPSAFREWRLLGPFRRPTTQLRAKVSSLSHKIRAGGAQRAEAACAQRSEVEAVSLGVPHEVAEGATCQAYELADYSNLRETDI
T1 sequence (P35368 whole entry): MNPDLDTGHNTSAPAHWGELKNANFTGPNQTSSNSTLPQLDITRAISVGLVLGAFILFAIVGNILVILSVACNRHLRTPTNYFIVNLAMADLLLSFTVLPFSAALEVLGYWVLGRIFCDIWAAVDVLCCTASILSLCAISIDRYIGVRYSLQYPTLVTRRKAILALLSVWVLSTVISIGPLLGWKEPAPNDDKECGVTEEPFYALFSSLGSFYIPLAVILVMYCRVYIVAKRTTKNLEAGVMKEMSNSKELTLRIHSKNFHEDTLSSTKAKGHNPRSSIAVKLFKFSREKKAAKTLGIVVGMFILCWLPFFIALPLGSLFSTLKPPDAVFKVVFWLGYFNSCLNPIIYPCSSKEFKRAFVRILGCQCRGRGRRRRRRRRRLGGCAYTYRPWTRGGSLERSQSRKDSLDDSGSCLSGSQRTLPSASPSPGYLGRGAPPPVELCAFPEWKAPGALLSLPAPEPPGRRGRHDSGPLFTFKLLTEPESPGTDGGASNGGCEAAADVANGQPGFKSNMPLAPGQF
As to the kind of experiment: Compound was tested for binding affinity based on dissociation constant of Alpha-1 adrenergic receptor. The format is protein assay.

For data set [2], the target named is T2, Adrenergic receptor alpha-2 (Homo sapiens, UniProt P08913+P18825+P18089).
T2 sequence (P08913 whole entry): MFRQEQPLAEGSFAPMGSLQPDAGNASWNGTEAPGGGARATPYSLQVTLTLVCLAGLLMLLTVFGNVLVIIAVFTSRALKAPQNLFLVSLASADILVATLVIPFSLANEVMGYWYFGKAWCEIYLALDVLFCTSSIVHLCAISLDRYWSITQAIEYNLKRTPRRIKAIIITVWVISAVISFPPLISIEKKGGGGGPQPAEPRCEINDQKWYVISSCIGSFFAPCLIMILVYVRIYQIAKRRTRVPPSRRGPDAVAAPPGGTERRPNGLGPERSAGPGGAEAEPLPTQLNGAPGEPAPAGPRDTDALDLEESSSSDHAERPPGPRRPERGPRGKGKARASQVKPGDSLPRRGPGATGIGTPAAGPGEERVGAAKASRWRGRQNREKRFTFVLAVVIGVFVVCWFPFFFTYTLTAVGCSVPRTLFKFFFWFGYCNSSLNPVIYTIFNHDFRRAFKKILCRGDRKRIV
T2 sequence (P18825 whole entry): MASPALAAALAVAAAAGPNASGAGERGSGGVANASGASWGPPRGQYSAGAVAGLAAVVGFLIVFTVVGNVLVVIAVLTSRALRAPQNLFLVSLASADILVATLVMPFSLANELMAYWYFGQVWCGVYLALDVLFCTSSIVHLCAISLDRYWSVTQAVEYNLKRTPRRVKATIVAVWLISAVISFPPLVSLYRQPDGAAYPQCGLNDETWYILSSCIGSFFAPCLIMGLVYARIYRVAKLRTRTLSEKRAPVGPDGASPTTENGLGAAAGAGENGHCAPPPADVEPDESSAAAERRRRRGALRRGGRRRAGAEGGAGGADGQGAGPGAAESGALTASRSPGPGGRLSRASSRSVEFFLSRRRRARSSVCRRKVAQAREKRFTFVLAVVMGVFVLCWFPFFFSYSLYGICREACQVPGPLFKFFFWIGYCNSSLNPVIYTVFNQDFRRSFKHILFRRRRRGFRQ
T2 sequence (P18089 whole entry): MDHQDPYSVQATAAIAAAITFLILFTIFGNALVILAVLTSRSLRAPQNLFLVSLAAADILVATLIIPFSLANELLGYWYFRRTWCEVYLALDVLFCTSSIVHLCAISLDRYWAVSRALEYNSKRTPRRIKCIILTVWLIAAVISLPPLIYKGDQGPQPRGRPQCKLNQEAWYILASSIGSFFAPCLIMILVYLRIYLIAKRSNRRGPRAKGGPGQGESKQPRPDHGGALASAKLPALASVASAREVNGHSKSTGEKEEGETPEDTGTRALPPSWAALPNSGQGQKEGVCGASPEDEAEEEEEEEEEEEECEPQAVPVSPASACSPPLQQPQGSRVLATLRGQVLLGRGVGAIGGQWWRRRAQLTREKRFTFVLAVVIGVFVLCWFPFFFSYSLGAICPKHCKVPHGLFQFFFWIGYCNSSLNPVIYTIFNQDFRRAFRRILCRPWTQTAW
The experiment in a line: Compound was tested for concentration that produced 50% contractile response relative to maximum response to norepinephrine for Alpha-2 adrenergic receptor in rabbit vas deferens. As to conditions: target entry is the homologue from another species. In kind it is functional, tissue-based, Oryctolagus cuniculus.

A short description of data set [3]: pKa value determined in the presence of the partition solvent for guanidine subunit. The format is physicochemical. In short, it runs like this:
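Potentiometric titration: compound dissolved, solution titrated to predetermined final pH; pKa measured in water and again with octanol or dodecane added before titration; log P derived from shift between aqueous pKa and pKa in presence of partition solvent.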

For data set [4], the target named is T3, Alpha-2B adrenergic receptor (Rattus norvegicus, UniProt P19328).
T3 sequence (P19328 whole entry): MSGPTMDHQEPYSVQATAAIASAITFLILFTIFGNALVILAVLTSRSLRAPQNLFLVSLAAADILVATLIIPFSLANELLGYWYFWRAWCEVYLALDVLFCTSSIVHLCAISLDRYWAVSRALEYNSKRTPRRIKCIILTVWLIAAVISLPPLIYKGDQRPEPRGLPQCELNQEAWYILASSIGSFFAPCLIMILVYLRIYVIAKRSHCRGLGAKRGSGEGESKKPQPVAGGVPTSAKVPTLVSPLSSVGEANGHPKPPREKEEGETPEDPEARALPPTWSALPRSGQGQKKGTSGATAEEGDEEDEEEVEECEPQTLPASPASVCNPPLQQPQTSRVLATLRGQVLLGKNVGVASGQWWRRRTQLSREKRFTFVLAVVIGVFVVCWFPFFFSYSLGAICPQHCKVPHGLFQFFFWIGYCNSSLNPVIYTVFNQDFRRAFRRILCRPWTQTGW
The experiment in a line: Compound was tested in vitro for binding affinity against Alpha-2B adrenergic receptor from cloned rat RNG receptor transfected into Chinese hamster ovary (CHO) cells. In kind it is cell-based. In short, it runs like this:
(§1)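 Membrane binding using cloned receptors expressed in transfected CHO cells: alpha-2A human C-10, alpha-2B rat RNG, alpha-2C human C-2.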

Data set [5] concerns the target T4, Alpha-2C adrenergic receptor (Homo sapiens, UniProt P18825).
T4 sequence (P18825 whole entry): T2 sequence (P18825 whole entry)
As to the kind of experiment: Compound was tested in vitro for binding affinity against Alpha-2C adrenergic receptor from cloned human C-2 receptor transfected into Chinese hamster ovary (CHO) cells. In kind it is cell-based. In short, it runs like this: as §1

Data set [6] concerns the target T5, Alpha-2A adrenergic receptor (Homo sapiens, UniProt P08913).
T5 sequence (P08913 whole entry): T2 sequence (P08913 whole entry)
The experiment in a line: Compound was tested in vitro for binding affinity against Alpha-2A adrenergic receptor from cloned human C-10 receptor transfected into Chinese hamster ovary (CHO) cells. The format is cell-based. In short, it runs like this: as §1

As usually defined, the Ki is the dissociation constant of the complex between target and ligand, obtained from inhibition or displacement. The low end stands for higher affinity, the high end for lower affinity. The term EC50 denotes the concentration that produces a half-maximal response. Lower therefore signals higher potency in that assay. As usually defined, the pKa is the pH at which an ionisable group is half protonated. `Cc1c(NC2=NCCN2)ccc2c1NCCO2` had an inhibition constant Ki in data set [1] of 0.47 µM. In data set [2], this molecule had an EC50 of 0.0012 µM. Also, the pKa in data set [3] worked out at 11.1.

On to `Cc1c(NC2=NCCN2)ccc2nccnc12`, for which the Ki in data set [4] stood at 0.017 µM; in data set [5], 0.027 µM; in data set [6], 0.002 µM. In data set [2], the EC50 came to 0.00026 µM. In data set [3], the pKa is 9.4.

Turning to `Cc1c(NC2=NCCN2)ccc2c1NCCN2`, the affinity in data set [5] corresponds to a Ki of 0.12 µM. In data set [2], this molecule displayed an EC50 of 0.0035 µM. In addition, the pKa in data set [3] is 11.3.

For the molecule `Nc1cc(Cl)c(N=C2NCCN2)c(Cl)c1` [APRACLONIDINE], the Ki in data set [5] was 0.03 µM; in data set [1], 0.18 µM.
